Assay results: ChEMBL document CHEMBL1134654, “Alpha-amino acid phenolic ester derivatives: novel water-soluble general anesthetic agents which allosterically modulate GABA(A) receptors” (J Med Chem, 2001)

How the values were obtained:
Mus musculus = assay: Loss of righting reflex following i.v. administration in mice.; type: functional
In short: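 Male MF-1 mice in groups of eight given compound in saline iv via lateral tail vein over 10 s (10 mL/kg). Doses on a umol/kg scale, extra doses added to narrow range. Animals boxed separately; loss of righting reflex lasting ≥30 s scored. HD50 with 95% confidence limits by probit analysis.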

[1] = target: GABA-A receptor; anion channel (Rattus norvegicus) (UniProt O09028+P15431+P18506+P18508+P19969+P20236+P23574+P23576+P28471+P28473+P30191+P62813+P63079+P63138+Q91ZM7+Q9ES14); assay: Ability to inhibit [35S]t-butyl-bicyclophosphorothionate binding by 50% to rat whole brain membrane; type: tissue-based
In short: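 Male Wistar rat whole-brain membranes, washed with four freeze–thaw cycles. 100 ug membrane protein incubated with [35S]TBPS (2 nM final) in 20 mM KH2PO4/200 mM KCl, pH 7.4, containing GABA 600 nM final. Incubated 150 min at about 22 °C on shaker; vacuum filtration through GF/B filters; scintillation counting. Nonspecific binding with 200 uM picrotoxin. Reported as IC50, mean ± SEM.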

[2] = target: T1, GABA-A receptor; alpha-1/beta-3/gamma-2 (Homo sapiens, UniProt P14867+P18507+P28472); assay: GABA-modulatory action compound was evaluated on Oocytes expressing recombinant human alpha-1-beta-3-gamma-2L GABA A receptor at concentrations of >=100 micro<M; type: protein-complex assay
T1 sequence (P14867 whole entry): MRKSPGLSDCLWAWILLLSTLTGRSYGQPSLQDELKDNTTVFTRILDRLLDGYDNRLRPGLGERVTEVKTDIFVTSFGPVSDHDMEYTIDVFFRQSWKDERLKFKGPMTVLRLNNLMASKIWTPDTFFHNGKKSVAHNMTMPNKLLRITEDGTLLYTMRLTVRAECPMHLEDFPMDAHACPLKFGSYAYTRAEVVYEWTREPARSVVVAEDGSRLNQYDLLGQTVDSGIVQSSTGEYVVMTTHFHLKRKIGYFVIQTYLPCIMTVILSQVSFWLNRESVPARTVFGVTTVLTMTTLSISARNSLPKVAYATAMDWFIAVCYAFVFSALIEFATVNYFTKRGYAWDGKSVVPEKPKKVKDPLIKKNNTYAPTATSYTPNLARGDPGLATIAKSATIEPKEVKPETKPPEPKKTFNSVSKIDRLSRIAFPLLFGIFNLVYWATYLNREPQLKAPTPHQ
T1 sequence (P18507 whole entry): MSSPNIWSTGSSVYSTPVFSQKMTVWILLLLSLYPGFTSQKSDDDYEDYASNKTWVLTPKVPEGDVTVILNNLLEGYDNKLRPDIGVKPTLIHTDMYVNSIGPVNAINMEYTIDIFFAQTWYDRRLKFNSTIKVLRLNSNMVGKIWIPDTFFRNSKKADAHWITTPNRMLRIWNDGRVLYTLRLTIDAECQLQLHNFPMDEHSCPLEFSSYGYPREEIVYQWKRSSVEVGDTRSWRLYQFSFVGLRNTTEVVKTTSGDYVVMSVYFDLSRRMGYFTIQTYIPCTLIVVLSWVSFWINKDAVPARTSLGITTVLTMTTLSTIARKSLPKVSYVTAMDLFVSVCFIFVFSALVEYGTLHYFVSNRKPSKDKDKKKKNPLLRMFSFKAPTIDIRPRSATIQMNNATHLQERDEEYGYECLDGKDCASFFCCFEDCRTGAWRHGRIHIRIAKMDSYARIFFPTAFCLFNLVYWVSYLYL
T1 sequence (P28472 whole entry): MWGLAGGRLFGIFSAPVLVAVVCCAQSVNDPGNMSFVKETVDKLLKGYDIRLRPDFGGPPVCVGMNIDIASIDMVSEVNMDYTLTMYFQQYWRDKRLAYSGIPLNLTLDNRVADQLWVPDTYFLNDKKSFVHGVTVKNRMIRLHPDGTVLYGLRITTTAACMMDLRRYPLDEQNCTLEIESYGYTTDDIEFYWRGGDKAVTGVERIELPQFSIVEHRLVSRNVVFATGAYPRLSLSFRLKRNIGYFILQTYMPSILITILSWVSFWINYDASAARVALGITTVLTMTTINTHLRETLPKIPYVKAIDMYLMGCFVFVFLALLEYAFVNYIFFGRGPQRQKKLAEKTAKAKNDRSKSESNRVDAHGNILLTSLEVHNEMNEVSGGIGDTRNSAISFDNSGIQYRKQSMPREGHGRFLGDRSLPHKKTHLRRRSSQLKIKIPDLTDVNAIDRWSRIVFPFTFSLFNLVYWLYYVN
In short: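 Oocytes expressing human α1β3γ2L receptors, used 2–12 days after cRNA injection, were recorded with two electrodes at 18–22 °C. […] Compound was preapplied 30–60 s, then co-applied with EC10 GABA. Peak current was read manually; EC50 came from the fitted curve; mean ± s.e.mean.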

[3] = target: T1, GABA-A receptor; alpha-1/beta-3/gamma-2; assay: GABA-mimetic action on Oocytes expressing human alpha-1-beta-3-gamma-2L GABA-A receptor subunits at >=100 uM

Compound | HD50 (Mus musculus) [µmol/kg] | TBPS IC50 [1] [µM] | EC50 [2] [µM] | EC50 [3] [µM]
CCC(C(=O)Oc1c(OC)cc(C)cc1OC)N1CCOCC1 (stereo not drawn) | 68.1 |  |  | 
CCC(C(=O)Oc1c(OC)cccc1OC)N(CCOC)CCOC (stereo not drawn) |  | 24.3 |  | 
COc1cccc(OC)c1OC(=O)C(c1ccccc1)N1CCOCC1 (stereo not drawn) | 39.6 | 66 |  | 
CCC(C(=O)Oc1c(OC)cc(C)cc1OC)N(CCOC)CCOC (stereo not drawn) | 21.7 | 29.3 |  | 
CC[C@H](C(=O)Oc1c(OC)cc(C)cc1OC)N(CCOC)CCOC [ORG-24447] | 18 | 16 | 10 | 
CC(C)c1cccc(C(C)C)c1OC(=O)CN1CCOCC1 | 98.1 |  |  | 
COc1cccc(OC)c1OC(=O)[C@@H](C)N1CCc2ccccc2C1 | 20.7 | 3.3 | 4.1 | 
CCCCC(C(=O)Oc1c(OC)cccc1OC)N(CCOC)CCOC (stereo not drawn) | 11 | 1.6 |  | 
COc1cccc(OC)c1OC(=O)[C@H](C)N1CCc2ccccc2C1 | 82.6 | 23.8 | > 100 | 
COc1cccc(OC)c1C(=O)OCCN1CCc2ccccc2C1 | 19 | > 30 |  | 
COc1cccc(OC)c1OC(=O)C(C)N1CCc2ccccc2C1 (stereo not drawn) | 33.2 | 4.8 | 5.5 | 
COCCN(CCOC)C(C(=O)Oc1c(OC)cccc1OC)C(C)C (stereo not drawn) | 26.9 | > 10 |  | 
COc1cc(C)cc(OC)c1OC(=O)C(C)(C)N1CCOCC1 | 53.8 | > 10 |  | 
CCC(C(=O)Oc1c(OC)cccc1OC)N1CCOCC1 (stereo not drawn) | 38 | > 10 |  | 
CC(C)c1cccc(C(C)C)c1O [PROPOFOL] |  |  | 4.1 | 50
CCCC(C(=O)Oc1c(OC)cccc1OC)N(CCOC)CCOC (stereo not drawn) | 12.4 | 7.7 |  | 
COc1cccc(OC)c1OC(=O)[C@@H](C)N1CCOCC1.Cl | 85.9 | > 100 | 198 | 
COc1cccc(OC)c1NC(=O)[C@@H](C)N1CCc2ccccc2C1 | 44.1 | > 10 |  | 
COc1cccc(OC)c1C(=O)NCCN1CCc2ccccc2C1 | 45.7 | > 100 |  | 
CC[C@H](C(=O)Oc1c(OC)cccc1OC)N(CCOC)CCOC |  | 7.4 |  | 
CCC[C@H](C(=O)Oc1c(OC)cccc1OC)N(CCOC)CCOC | 7.3 | 3.2 |  | 
